Screens deposited in PubChem by several laboratories.
Cl transport mod – KCC2 (human) Cl- transport modulation; KCC2 cells, thallium flux FluoZin-2 fluorescence; Q9H2X9; 190,000 tested, 2.2% active; B-score of Tl+ flux slope (higher = more flux/activation; lower = inhibition) at 10 µM;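 active = thallium flux slope and its plate-corrected score both differing from the plate sample mean at a set confidence after two filtering rounds, in either direction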;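 also: slope of fluorescence scaled to starting intensity during 10 to 20 s after thallium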
Rad51 HR inh – blocks human Rad51 in homologous recombination; inhibition, % at 10 µM; hRad51 DNA strand exchange, fluorescence dequenching; 200,000 tested, 0.085% active; AID 1385;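 active = inhibition above 40% at the single screening dose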;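 also: 0% = DMSO control wells and 100% = blanks with heterologous ssDNA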
Target sequence (Q06609 whole entry, looked up): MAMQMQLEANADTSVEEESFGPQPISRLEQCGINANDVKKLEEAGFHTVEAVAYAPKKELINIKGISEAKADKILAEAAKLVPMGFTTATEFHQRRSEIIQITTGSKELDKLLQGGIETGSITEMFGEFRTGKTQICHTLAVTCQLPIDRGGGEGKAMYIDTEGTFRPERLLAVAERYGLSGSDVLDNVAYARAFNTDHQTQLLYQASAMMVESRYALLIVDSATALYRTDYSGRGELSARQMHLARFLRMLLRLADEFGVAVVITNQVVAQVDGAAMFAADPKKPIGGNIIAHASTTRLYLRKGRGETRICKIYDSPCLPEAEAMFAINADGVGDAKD
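Test system: preformed human Rad51 ssDNA filaments; also added: Donor/quencher-labelled 47-bp dsDNA substrate; doses: 10 µM final, single point; times: 37 °C 15-min filament assembly, 30-min compound preincubation, 15-min exchange; detection: FRET fluorescence dequenching, excitation 485 nm, emission 520 nm; read-out basis: Fluorescence-based percent inhibition, control- and blank-normalised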
ROMK mod – human ROMK K+ channel modulation, primary screen; P48048; Tet-inducible ROMK, thallium flux fluorescence; actives lie on both sides; B-score at 10 µM; 130,000 tested, 2% active;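 active = signal ratio slope over the read window, or its plate-corrected B-score, at least 3 SD from the plate mean, either direction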;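 also: B-score of the F/F0 ratio slope over 7 to 12 s after thallium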
PKD1 kinase inh – inhibitors of human PKD1 kinase; inhibition, % (no concentration beside the values); 200,000 tested, 0.056% active; Q15139; PKD1 kinase fluorescence polarization assay; in the data active = inhibition above about 50%
ROMK hit retest – confirmation of human ROMK potassium channel modulators; shares compounds with ROMK mod; ROMK thallium flux, fluorescence ratio; hits give low values; normalized thallium flux (F/F0 slope) at 10 µM; 3,000 tested, 54% active;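 active = Flux at 10 µM at least 3 SD below or above vehicle control mean in one or both replicates; inconclusive = no clear call, values can overlap the other calls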
* = called active by the depositor; i = inactive; ? = inconclusive; nt = no result shown. A selection: hits, their analogues and other compounds. The true share with any hit is near 3%.

SMILES | Cl transport mod | Rad51 HR inh | ROMK mod | PKD1 kinase inh | ROMK hit retest
O=C(O)Cc1coc(-c2ccc(F)cc2)n1 | 0.92 | -9 | nt | 5 | nt
CCn1cc(C(=O)N2CCN(c3ccccc3F)CC2)c(=O)c2ccc(C)nc21 | -0.64 | nt | nt | 3 | nt
CC1(C)CC(=O)C2=C(C1)OC1=C(C(=O)CC(C)(C)C1)C2c1ccc(O)c([N+](=O)[O-])c1 | 0.0044 | 16 | 0.1 | -12 | nt
Cc1ccc2cc3c(N)c(C(=O)N4CCOCC4)sc3nc2c1 | -2.9 | nt | nt | -2 | nt
Cc1cccc(NC(=S)N/N=C/c2cccc(O)c2)c1C | 0.98 | nt | nt | nt | nt
COc1ccc(CNc2nc3ccccc3n2C)c(OC)c1 | 0.085 | 8 | -7.6* | -2 | 0.077
O=C1CCC/C(=N\NC(=O)c2ccc(COc3ccccc3-c3ccccc3)cc2)C1 | 0.0034 | 3 | -5.5* | -6 | 0.078
COc1ccc(CN2CCSCC2)cc1C | nt | nt | 3.3* | -2 | 0.081
CC1CCC(C(C)C)C(OC(=O)CSc2nnc(N)s2)C1 (stereo not given) | -1.1 | nt | nt | -3 | nt
Cc1cccc(-n2c3nc(=O)[nH]c(=O)c-3cc3cc([N+](=O)[O-])ccc32)c1 | -0.037 | 20 | -2.8* | 12 | 0.048*
CC1CCCC(NC(=O)CSc2ccc(F)cc2)C1C (stereo not given) | -0.39 | 7 | 0.013 | -3 | nt
Cc1ccnc(NS(=O)(=O)c2cc(C(F)(F)F)ccc2Cl)c1 | 0.035 | nt | nt | nt | nt
O=C(CCc1ccc(Oc2cc([N+](=O)[O-])cc([N+](=O)[O-])c2)cc1)N1CCCCCC1 | -1.8 | nt | -2.9* | 6 | 0.064*
COc1cccc2c1C(=O)c1c(O)c3c(c(O)c1C2=O)C[C@@](O)(C(C)=O)C[C@@H]3O[C@H]1C[C@H](N)[C@H](O)[C@H](C)O1 | i | nt | nt | 35 | nt
COc1ccc(OC)c(NC(=O)c2cccc(S(=O)(=O)N(Cc3ccccc3)c3ccccc3OC)c2)c1 | 1 | nt | nt | -1 | 0.078
O=C(NCCc1ccccc1)c1nc2c(nnn2Cc2ccccc2Cl)c(=O)[nH]1 | -1.4 | -23 | nt | -3 | nt
CC(C)(C)CC(=O)Nc1nn[nH]n1 | 1.4 | -15 | 1.2 | -5 | nt
S=c1[nH]nc(CSCCOc2ccccc2)o1 | -2.3 | -14 | nt | nt | nt
Cc1ccc(OCC(=O)Nc2cccc(-c3nnc(-c4ccccc4)o3)c2)cc1 | -0.89 | nt | nt | -21 | 0.079
NC1=NC(=O)/C(=C\c2cc([N+](=O)[O-])ccc2Cl)S1 | -0.021 | 0 | -2* | 2 | 0.066*
O=C(O)c1cc(-c2ccc(/C=C3/SC(=S)N(Cc4ccccc4)C3=O)o2)ccc1Cl | -3 | i | -4* | 2 | 0.043*
O=C(c1ccccc1)c1cc(Cl)ccc1N1C(=O)C=CC1=O | -1.7 | 5 | -2.7* | 6 | 0.062*
NC(=S)N/N=C/c1c(O)ccc2ccccc12 | 3.8 | 11 | 0.44 | nt | nt
CC(=C/c1ccco1)/C=N/NC(=O)CSc1nnc(SCc2ccc(C)cc2)s1 | -1.8 | -8 | nt | -3 | nt
Cc1ccc(CNS(=O)(=O)c2ccc3oc(C(=O)O)c(C)c3c2)cc1 | 0.21 | -3 | nt | -8 | nt
SMILES | Cl transport mod | Rad51 HR inh | ROMK mod | PKD1 kinase inh | ROMK hit retest
COC(=O)c1ccccc1NC(=O)CC#N | 0.23 | 21 | nt | -15 | 0.073
CCN(CC)S(=O)(=O)c1ccc(Cl)c(NC(=O)COC(=O)c2cccn2C)c1 | -0.98 | -14 | 2.7* | 8 | 0.073
Cc1noc(C)c1C(=O)NCc1ccccc1F | 0.87 | 8 | -0.074 | -4 | nt
Cc1nc(NC(N)=S)sc1C(=O)Nc1ccccc1 | -0.89 | -8 | nt | -6 | nt
COc1ccc(C2=NOC(C(=O)NCc3ccco3)C2)cc1 (stereo not given) | -0.92 | 4 | 3.9* | 3 | ?
CC(O)CNc1nc2ccccc2n1CC(=O)NC12CC3CC(CC(C3)C1)C2 (stereo not given) | -0.69 | -12 | -2.7* | -1 | 0.066*
Cc1ccc(S(=O)(=O)NC(=O)NCc2ccc3c(c2)OCO3)cc1 | 0.069 | -3 | 1.5 | -5 | 0.074
Cc1cc(-c2cc(C(=O)NCc3ccccc3)on2)nc(NCC2CC2)n1 | -1.3 | 0 | nt | nt | nt
Cc1ccc(N2CS(=O)(=O)/C(=C/N(C)C)C2=O)cc1 | 0.45 | nt | nt | 7 | 0.082
Cc1ccc(S(=O)(=O)N(C)CC(=O)OCC(=O)c2c(N)n(C)c(=O)n(C)c2=O)cc1 | -1 | 8 | nt | 6 | nt
S=C(NCc1ccco1)NCC1CCCO1 (stereo not given) | 0.94 | 13 | 1.6 | 0 | nt
Cc1ccc(S(=O)(=O)N2CCCCC2)cc1NC(=O)COC(=O)Cc1ccc(Cl)cc1 | -1.5 | -21 | -2.2 | -11 | nt
